Key:
[1] = In vitro time required for 50% hydrolysis at 37 degree Celsius upon incubation in rat hepatic microsomes; assay type: functional; settings: Liver
Summary of the method: (§1)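 Ester (10 mg/mL DMSO stock, diluted 1:100) incubated at 37 °C in human plasma or in rat hepatic microsomes (15.5 mg protein/mL solution). Samples taken over 0–4 h and quenched in ice-cold methanol. Remaining ester quantified by reverse-phase HPLC. t1/2 = time to 50% hydrolysis.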

H9 = test: Evaluated in vitro for the concentration required to produce 50% inhibition of proliferation of H9 lymphocytes; assay type: functional, cell-based; settings: Homo sapiens
Summary of the method: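 H9 lymphoblastoid cells grown in RPMI 1640 with 15% FBS, penicillin/streptomycin and 2 mM L-glutamine at 37 °C under 5% CO2. Viability read by trypan blue dye exclusion. IC50 taken as the concentration giving 50% inhibition of proliferation.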

[2] = Evaluated for Partition coefficient in n-octanol and phosphate buffer pH 7.4; assay type: physicochemical; settings: octanol/water
Summary of the method: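 Ester solutions in n-octanol equilibrated with phosphate buffer (0.2 M, pH 7.4) at room temperature. Partition coefficient derived from the distribution between the two phases.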

[3] = In vitro time required for 50% hydrolysis at 37 degree Celsius upon incubation in human plasma; assay type: functional, cell-free; summary of the method: as §1
[4] = system: Human immunodeficiency virus 1; test: Evaluated in vitro for the concentration required to produce 50% inhibition of replication of HIV-1; assay type: functional, organism-based

Row | PC [2] | IC50 [4] [µM] | SMILES | T1/2 [1] [min] | IC50 (H9) [µM] | T1/2 [3] [min]
1 | 10.3 | 0.1 | CCC(C)C(N)C(=O)OC[C@H]1O[C@@H](n2cc(C)c(=O)[nH]c2=O)C[C@@H]1N=[N+]=[N-].O=C(O)C(F)(F)F (stereo partly drawn) | 19 | 250 | > 240
2 | 1.6 | – | Cc1cn([C@H]2C[C@H](N=[N+]=[N-])[C@@H](COC(=O)c3cccnc3)O2)c(=O)[nH]c1=O | 30 | – | 10
3 | 0.94 | 0.11 | Cc1cn([C@H]2C[C@H](N=[N+]=[N-])[C@@H](COC(=O)C(N)Cc3ccc(O)cc3)O2)c(=O)[nH]c1=O.O=C(O)C(F)(F)F (stereo partly drawn) | 5 | 300 | 60
4 | 0.01 | – | Cc1cn([C@H]2C[C@H](N=[N+]=[N-])[C@@H](COC(=O)C(N)CCCCN)O2)c(=O)[nH]c1=O.O=C(O)C(F)(F)F (stereo partly drawn) | 14 | 300 | 30
5 | 0.12 | – | Cc1cn(C2CC(N=[N+]=[N-])C(COC(=O)CCC(N)C(=O)O)O2)c(=O)[nH]c1=O (stereo not drawn) | 30 | 320 | 70
6 | 3.3 | 0.11 | Cc1cn([C@H]2C[C@H](N=[N+]=[N-])[C@@H](COC(=O)C(N)Cc3ccccc3)O2)c(=O)[nH]c1=O.O=C(O)C(F)(F)F (stereo partly drawn) | 30 | 350 | 20

Second part, the molecule before the results:

Row | SMILES | PC [2] | IC50 [4] [µM] | T1/2 [1] [min] | IC50 (H9) [µM] | T1/2 [3] [min]
7 | Cc1cn([C@H]2C[C@H](N=[N+]=[N-])[C@@H](COC(=O)C3=CN(C)C=CC3)O2)c(=O)[nH]c1=O | 7.2 | 0.05 | 110 | 336 | > 240
8 | Cc1cn([C@H]2C[C@H](N=[N+]=[N-])[C@@H](COC(=O)CN3CCOCC3)O2)c(=O)[nH]c1=O | 2.2 | – | 28 | 320 | 12
9 | Cc1cn([C@H]2C[C@H](N=[N+]=[N-])[C@@H](CO)O2)c(=O)[nH]c1=O [ZIDOVUDINE] | 1.2 | 0.12 | – | 150 | –
10 | CC1=C(/C=C/C(C)=C/C=C/C(C)=C/C(=O)OC[C@H]2O[C@@H](n3cc(C)c(=O)[nH]c3=O)C[C@@H]2N=[N+]=[N-])C(C)(C)CCC1 | 17.9 | 0.2 | 60 | 25 | 120
